MBD2 DNA inh: blocks human MBD2 binding to methylated DNA; TR-FRET, MBD2 binding to methylated oligonucleotide; inhibition, % at 4.4 µM; hit rate 0.31% among 370,000; AID 686964; in the data active means inhibition above about 13%
LEDGF integ inh: blocks HIV-1 LEDGF/p75-dependent DNA integration; TR-FRET IN-LEDGF/p75 DNA integration, Eu/Cy5; inhibition, % at 3.7 µM; AID 743269; hit rate 0.64% among 370,000;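 active means inhibition above the screen-wide mean plus 3 SD, cut at about 13% in these data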;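 further: signal is the Cy5 over europium emission ratio at 671 and 618 nm; 0% = plate median of compound wells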
TDP2 inh: blocks human TDP2 phosphodiesterase activity; hit rate 0.34% among 370,000; O95551; inhibition, % at 12.8 µM; recombinant TDP2, T5PNP hydrolysis, p-nitrophenol absorbance 415 nm; AID 720702;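 active means inhibition above the mean of all tested compounds plus 3 SD, set per campaign, cut at about 25% in these data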;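 further: 0% = DMSO with enzyme and 100% = buffer with substrate but no TDP2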
Target sequence (O95551 whole entry, looked up): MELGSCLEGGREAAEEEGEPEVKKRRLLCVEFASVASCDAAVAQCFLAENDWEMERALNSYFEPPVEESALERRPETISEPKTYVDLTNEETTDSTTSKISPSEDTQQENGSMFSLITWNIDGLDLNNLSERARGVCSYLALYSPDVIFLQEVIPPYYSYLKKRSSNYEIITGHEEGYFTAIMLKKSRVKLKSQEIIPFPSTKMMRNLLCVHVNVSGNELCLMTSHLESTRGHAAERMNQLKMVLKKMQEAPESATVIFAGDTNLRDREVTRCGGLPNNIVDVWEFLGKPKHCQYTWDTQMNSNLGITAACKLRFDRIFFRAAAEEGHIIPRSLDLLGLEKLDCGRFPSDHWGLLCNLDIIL
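Evaluation: % inhibition relative to enzyme-containing and enzyme-free wells. Material: recombinant human TDP2. Benchmarks: enzyme-free and DMSO wells. Timing: enzyme reaction with compound for 2 h at 37 °C. Compound dosing: 12.8 µM only. Measured by: p-Nitrophenol epi absorbance. Reagent: T5PNP substrate at 5 mM, a TopII-DNA adduct mimic. Replication: single well per compound.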
UHRF1 binding: blocks human UHRF1 binding to methylated DNA | Q96T88 | UHRF1 binding to methylated oligo, TR-FRET | inhibition, % at 4.4 µM | hit rate 0.75% among 370,000 | AID 687016; in the data active means inhibition above about 21%;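 further: UHRF1 SRA domain binding a hemimethylated CpG hairpin DNA probe; 0% = median of test compound wells and 100% = reference inhibitor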
TDP2 inh conf: confirmation of human TDP2 inhibitors | shares compounds with TDP2 inh | hit rate 22% among 1,100 | recombinant human TDP2, absorbance read-out | inhibition, % at 12.8 µM; in the data active means inhibition above about 25%;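 further: 0% = vehicle with enzyme and 100% = no enzyme buffer only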
Numbers without * were called inactive; nt = not tested or not shown. Only some compounds are listed: those with a hit (about 1.6% of all), similar ones and a draw of the others.

SMILES	MBD2 DNA inh	LEDGF integ inh	TDP2 inh	UHRF1 binding	TDP2 inh conf
COc1ccc2nc(N=Nc3ccc(N(C)C)cc3)sc2c1	-5	-4	13	-2	nt
Cc1ccc(S(=O)(=O)N/N=C/c2ccccc2F)cc1[N+](=O)[O-]	-1	-6	29*	0	8
O=C(CC1Sc2ccccc2NC1=O)NNC(=O)Nc1ccc(Cl)cc1 (stereo not given)	4	-4	-5	5	nt
Cc1nnc(N2C(=O)C(=O)/C(=C(/O)c3ccc4c(c3)CC(C)O4)C2c2ccccc2F)s1 (stereo not given)	2	-3	37*	2	-5
CCN(CC)S(=O)(=O)c1ccc2c(c1)N(CC(=O)N(CCc1ccncc1)C(C)C)C(=O)CO2	-4	-5	-4	0	nt
O=C(Cn1cnc2cc([N+](=O)[O-])ccc2c1=O)N(Cc1ccccc1)C1CCS(=O)(=O)C1 (stereo not given)	1	2	7	1	nt
CCn1c2ccccc2c2cc(NC(=O)c3ccccc3-c3ccccc3C(=O)O)ccc21	-5	2	14	-1	nt
CCC(=O)NC(c1cccs1)c1cc([N+](=O)[O-])c2cccnc2c1OC (stereo not given)	-14	7	70*	-1	18
Cc1ccc(S(=O)(=O)N2CCOCC2)c2nsnc12	0	-1	-1	1	nt
CCCN1CCN(CCCNC(=O)Cn2nc(C)n3c(cc4cc(OC)ccc43)c2=O)CC1	1	0	27*	-8	-5
COc1ccc(C(=O)c2ccc3oc(-c4ccc(OC)cc4)c(C#CCCO)c3c2)cc1	-5	0	4	-2	nt
O=C(N=Nc1c(O)[nH]c2ccc([N+](=O)[O-])cc12)c1ccccc1[N+](=O)[O-]	3	-2	35*	-4	23
COC(=O)c1cc2sc(Cl)cc2n1CC(=O)Nc1cccc(SC)c1	4	1	-13	-4	nt
CC(C)CN(C(=O)CCc1ccccc1Cl)c1c(N)n(Cc2ccccc2)c(=O)[nH]c1=O	1	1	27*	-2	-5
Cc1ccccc1S(=O)(=O)NNC(=O)C(=O)NNc1ccccn1	-2	-14	-25	2	nt
CCN(CC)S(=O)(=O)c1ccc(C(=O)NNC(=O)C2COc3ccccc3O2)cc1 (stereo not given)	-2	6	4	-1	nt
CCc1ccc(/C=c2\s/c(=C\C(=O)C(C)(C)C)[nH]c2=O)cc1	-10	0	-26	-4	nt
COc1cc(OC)c(OC)cc1CN1CCN(Cc2ccc(SC)cc2)CC1	1	3	25*	-2	-1
CCOC(=O)C1CCN(c2cc3c(cc2NC(=O)c2ccccc2Br)n(C)c(=O)n3C)CC1	5	1	26*	-1	0
Nc1nc(SCC(=O)N2CCN(c3ccccc3)CC2)n[nH]1	-2	2	-2	4	nt
Cn1c(=O)n(C)c2cc([N+](=O)[O-])c(N3CCN(S(=O)(=O)c4ccccc4)CC3)cc21	1	1	9	-1	nt
C/C(=N/NS(=O)(=O)c1ccc(Br)cc1)c1c[nH]c2ccccc12	3	-2	25*	2	6
COc1ccc(CNC(=O)CC[C@H]2O[C@@H](n3cnc4c(NC(=O)c5ccccc5)ncnc43)[C@H](O)[C@@H]2O)cc1	3	-1	1	-1	nt
O=[N+]([O-])c1ccccc1S(=O)(=O)NCc1ccc(F)cc1	4	-3	-1	-2	nt
O=C1CC(C(=O)Nc2ccc(Cl)cc2[N+](=O)[O-])C2(CCCCC2)O1 (stereo not given)	1	0	-1	-2	nt
SMILES	MBD2 DNA inh	LEDGF integ inh	TDP2 inh	UHRF1 binding	TDP2 inh conf
Cc1nc(NC(=O)COc2ccccc2)sc1C(=O)Nc1cccc(Cl)c1	-5	4	27*	-2	-17
CC1(C)CC(=O)C=C(Nc2ccc(O)c(C(=O)O)c2)C1	1	1	25*	-5	0
Cc1nc(COC(=O)c2cc(O)c3ccccc3c2O)cs1	-5	-1	26*	-5	6
CC(NC(=O)CCC(=O)c1cccs1)c1ccccc1 (stereo not given)	2	3	2	0	nt
C=CCNC(=O)c1onc(CSc2nc3ccccc3[nH]2)c1C(=O)NCC=C	0	0	-11	0	nt
COc1ccc(CCNC(=O)c2ccccc2)cc1	2	-4	70*	-1	2
CCCCCCn1c(-c2cccs2)n[nH]c1=S	2	-1	-11	15	nt
Cc1cccc(N=C2NC(=O)/C(=C/c3cccn3C)S2)c1C	0	-2	9	-2	nt
CCCN1CCN(C(=O)c2ccc(F)c(S(=O)(=O)N3CCOCC3)c2)CC1	8	1	39*	0	3
COc1ccc(CCNC(=O)c2cc(S(=O)(=O)N3CCOCC3)ccc2N2CCCC2)cc1OC	4	0	0	2	nt
COCCn1c(N)c(C#N)c2nc3ccccc3nc21	-4	5	30*	5	15
CCOc1ccc(CCNC(=O)C2CC(=O)N(CCc3ccc(OC)c(OC)c3)C2)cc1OCC (stereo not given)	1	1	25*	0	2
CC1CCCC(NC(=O)COC(=O)c2sc3ccccc3c2Cl)C1C (stereo not given)	2	3	-2	2	nt
Cc1ccc(S(=O)(=O)N2CCC(C(=O)NCCCN3CCOCC3)CC2)cc1C	-3	-1	30*	-2	5
CCCCN(C(=O)c1cccc(C)c1)c1c(N)n(CCC)c(=O)[nH]c1=O	-5	-1	-2	2	nt
CC1=NN(c2ccccc2)C(=O)/C1=C\c1ccc(Br)s1	2	5	52*	0	28*
CCN(CC)CCCN1C(=O)C2C(C(=O)Nc3ccc(C(C)C)cc3)C3C=CC2(O3)C1C(=O)NC1CCCCC1 (stereo not given)	-4	1	27*	-1	-2
Cc1ccc(C)c(S(=O)(=O)Nc2ccc(O)c3ccccc23)c1	-17	8	42*	0	15
COc1ccc(CC(=O)N/N=C(/C)CC(=O)N(C)c2ccccc2)cc1	-5	0	25*	-7	5
Cc1cc(/C=N/Nc2ncnc(N)c2[N+](=O)[O-])c(C)n1-c1ccccc1	-13	0	1	-10	nt
CC1=C(C(=O)N(C)C)CC(CC(=O)NCCc2ccccn2)C(=O)N1Cc1ccc(F)cc1 (stereo not given)	6	4	1	19	nt
CC(C)c1ccc(NC(=O)/C(C#N)=C/c2ccncc2)cc1	2	1	24*	0	5
CCC(C)NC(=O)c1ccc(CSCc2ccccc2Cl)o1 (stereo not given)	3	-1	16	-3	nt
O=C(CSc1nnc(COc2ccccc2Cl)o1)Nc1ccccc1	7	-4	8	13	nt
Cc1ccccc1C(OCC(O)CN1CCN(CCO)CC1)c1ccccc1 (stereo not given)	-2	1	27*	1	7
CC(C)Oc1ccc(S(=O)(=O)N2CCOCC2)cc1NC(=O)CC1CCCC1	0	-1	4	-1	nt
O=C(CCCCN1CCCCC1)c1ccccc1	-3	-7	-6	1	nt
COc1ccc(S(=O)(=O)N2CCC(C(=O)NCc3ccncc3)CC2)cc1	-2	0	26*	6	1

Compound activity: PubChem BioAssay, The Scripps Research Institute Molecular Screening Center
